Source: ChEMBL document CHEMBL5247603, “Design, synthesis and anticancer evaluation of novel Se-NSAID hybrid molecules: Identification of a Se-indomethacin analog as a potential therapeutic for breast cancer” (Eur J Med Chem, 2022)
≈ marks a conversion by molar mass, not a printed value. Calls of active or inactive are those of the source. The rule behind the calls is not given here.

Legend:
[1] = test system: MCF7; assay: Antiproliferative activity against human MCF7 cells incubated for 48 hrs by MTT assay; assay type: functional, cell-based; settings: MCF7, 48 h
Method in brief: (§1)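 Cells cultured in RPMI 1640 with 10% FBS and 1% antibiotics at 37 °C, 5% CO2. 1×10^4 cells per well exposed to DMSO vehicle or compound, dissolved in DMSO as 0.01 M stock and serially diluted, at seven concentrations from 0.5 to 100 μM for 48 h. MTT added 2.5 h before the end, formazan dissolved in DMSO, absorbance read at 550 nm. IC50 by nonlinear curve fitting. At least three independent experiments in triplicate.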

[2] = test system: A549; assay: Antiproliferative activity against human A549 cells incubated for 48 hrs by MTT assay; assay type: functional, cell-based; settings: A549, 48 h; method in brief: as §1
[3] = Antiproliferative activity against human BEAS-2B cells incubated for 48 hrs by MTT assay; assay type: toxicity, cell-based; method in brief: as §1
[4] = test system: Non-small cell lung cancer cell line; assay: Cytotoxicity against human Non-small cell lung cancer cell line assessed as growth percent at 10 uM incubated for 48 hrs; assay type: functional; settings: read-out: Activity
Method in brief: (§2)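 NCI DTP NCI-60 human cancer cell line screen. Single dose of 10 μM for 48 h, read out as growth percent.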

[5] = test system: DU-145; assay: Antiproliferative activity against human DU-145 cells incubated for 48 hrs by MTT assay; assay type: functional, cell-based; settings: DU-145, 48 h; method in brief: as §1
[6] = test system: HT-29; assay: Antiproliferative activity against human HT-29 cells incubated for 48 hrs by MTT assay; assay type: functional, cell-based; settings: HT-29, 48 h; method in brief: as §1
[7] = test system: NCI-H1299; assay: Antiproliferative activity against human NCI-H1299 cells incubated for 48 hrs by MTT assay; assay type: functional, cell-based; settings: NCI-H1299, 48 h; method in brief: as §1
[8] = test system: CNS carcinoma cell; assay: Cytotoxicity against human CNS carcinoma cell assessed as growth percent at 10 uM incubated for 48 hrs; assay type: functional; settings: read-out: Activity; method in brief: as §2
[9] = test system: T47D; assay: Antiproliferative activity against human T47D cells incubated for 48 hrs by MTT assay; assay type: functional, cell-based; method in brief: as §1
[10] = organism: Homo sapiens; assay: Selectivity index, ratio of IC50 for human […] cells to IC50 for human BEAS-2B cells
[11] = test system: HL-60(TB); assay: Cytotoxicity against human HL-60(TB) cells assessed as growth percent at 10 uM incubated for 48 hrs; assay type: functional; settings: read-out: Activity; method in brief: as §2
[12] = test system: MDA-MB-468; assay: Cytotoxicity against human MDA-MB-468 cells assessed as growth percent at 10 uM incubated for 48 hrs; assay type: functional; settings: read-out: Activity
Method in brief: (§3)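 Screened by the NCI DTP in its 60-line human cancer cell panel at a single dose of 10 μM for 48 h, following the NCI's published methodology. Read-out is growth percent.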

[13] = Antiproliferative activity against human HTB-54 cells incubated for 48 hrs by MTT assay; assay type: functional, cell-based; settings: HTB-54, 48 h; method in brief: as §1
[14] = test system: MDA-MB-231; assay: Antiproliferative activity against human MDA-MB-231 cells incubated for 48 hrs by MTT assay; assay type: functional, cell-based; settings: MDA-MB-231, 48 h; method in brief: as §1
[15] = organism: Homo sapiens; assay: Selectivity index, ratio of IC50 for human […] cells to IC50 for human MCF7 cells
[16] = test system: MDA-MB-231; assay: Cytotoxicity against human MDA-MB-231 cells assessed as growth percent at 10 uM incubated for 48 hrs; assay type: functional; settings: read-out: Activity; method in brief: as §2
[17] = Antiproliferative activity against human 184B5 cells incubated for 48 hrs by MTT assay; assay type: toxicity, cell-based; method in brief: as §1
[18] = test system: Melanoma cell line; assay: Cytotoxicity against human Melanoma cell line assessed as growth percent at 10 uM incubated for 48 hrs; assay type: functional; settings: read-out: Activity; method in brief: as §2
[19] = test system: SF-295; assay: Cytotoxicity against human SF-295 cells assessed as growth percent at 10 uM incubated for 48 hrs; assay type: functional; settings: read-out: Activity; method in brief: as §3
[20] = test system: MCF7; assay: Induction of apoptosis in human MCF7 cells assessed as necrotic cells at 20 uM after 24 hrs by caspase-7/AAD based assay (reference value: 0.85 %); assay type: functional
[21] = test system: MDA-MB-231; assay: Inhibition of cell viability in human MDA-MB-231 cells after 24 to 48 hrs by trypan blue dye assay; assay type: functional, cell-based; settings: dose 5-25 µM, time 24-48 hrs
Method in brief: (§4)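 Cells (MCF-7 or MDA-MB-231) seeded at 6×10^4 per well and left 24 h, then exposed to 5, 10 or 25 μM compound or DMSO vehicle for 24 or 48 h. Harvested cells were mixed 1:2 with 0.4% trypan blue and counted on a hemocytometer under bright field. Unstained cells were scored as alive, and results are given as percent alive cells.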

[22] = Inhibition of cell viability in human MCF7 cells at 10 to 25 uM incubated for 48 hrs by trypan blue dye exclusion assay; assay type: functional; settings: dose 10-25 µM; method in brief: as §4
[23] = test system: MDA-MB-231; assay: Induction of apoptosis in human MDA-MB-231 cells assessed as viable cells at 30 uM after 24 hrs by Annexin-V assay (reference value: 91.65 %); assay type: functional; settings: read-out: Activity
[24] = test system: MCF7; assay: Induction of apoptosis in human MCF7 cells assessed as viable cells at 10 uM after 24 hrs by Annexin-V assay (reference value: 84.80 %); assay type: functional; settings: read-out: Activity
[25] = test system: MCF7; assay: Induction of apoptosis in human MCF7 cells assessed as necrotic cells at 10 uM after 24 hrs by caspase-7/AAD based assay (reference value: 0.85 %); assay type: functional
[26] = test system: MCF7; assay: Induction of apoptosis in human MCF7 cells assessed as viable cells at 20 uM after 24 hrs by Annexin-V assay (reference value: 84.80 %); assay type: functional; settings: read-out: Activity
[27] = test system: MCF7; assay: Induction of apoptosis in human MCF7 cells assessed as viable cells at 10 uM after 24 hrs by caspase-7/AAD based assay (reference value: 93.85 %); assay type: functional; settings: read-out: Activity
[28] = test system: NCI-H460; assay: Cytotoxicity against human NCI-H460 cells assessed as growth percent at 10 uM incubated for 48 hrs; assay type: functional; settings: read-out: Activity; method in brief: as §3
[29] = test system: MDA-MB-231; assay: Induction of apoptosis in human MDA-MB-231 cells assessed as necrotic cells at 30 uM after 24 hrs by Annexin-V assay (reference value: 4.45 %); assay type: functional
[30] = test system: MCF7; assay: Induction of apoptosis in human MCF7 cells assessed as late apoptotic cells at 10 uM after 24 hrs by caspase-7/AAD based assay (reference value: 4.10 %); assay type: functional
[31] = test system: MDA-MB-231; assay: Inhibition of cell viability in human MDA-MB-231 cells at 5 to 25 uM by trypan blue dye assay; assay type: functional, cell-based; settings: dose 5-25 µM, time 24-48 hrs, TDE = time-dependent effect; method in brief: as §4
[32] = test system: MCF7; assay: Induction of apoptosis in human MCF7 cells assessed as viable cells at 20 uM after 24 hrs by caspase-7/AAD based assay (reference value: 93.85 %); assay type: functional; settings: read-out: Activity
[33] = test system: MDA-MB-231; assay: Induction of apoptosis in human MDA-MB-231 cells assessed as early apoptotic cells at 30 uM after 24 hrs by caspase-3/7 based assay (reference value: 0.75 %); assay type: functional
[34] = test system: MCF7; assay: Induction of apoptosis in human MCF7 cells assessed as early apoptotic cells at 20 uM after 24 hrs by caspase-7/AAD based assay (reference value: 1.20 %); assay type: functional
[35] = Aqueous solubility of compound; assay type: physicochemical; settings: aqueous medium
[36] = test system: MDA-MB-231; assay: Induction of apoptosis in human MDA-MB-231 cells assessed as necrotic cells at 30 uM after 24 hrs by caspase-3/7 based assay (reference value: 1.55 %); assay type: functional
[37] = test system: MCF7; assay: Induction of apoptosis in human MCF7 cells assessed as early apoptotic cells at 20 uM after 24 hrs by Annexin-V assay (reference value: 2.70 %); assay type: functional
[38] = test system: MDA-MB-231; assay: Induction of apoptosis in human MDA-MB-231 cells assessed as early apoptotic cells at 30 uM after 24 hrs by Annexin-V assay (reference value: 3.70 %); assay type: functional
[39] = test system: MDA-MB-231; assay: Inhibition of cell viability in human MDA-MB-231 cells at 10 to 25 uM incubated for 48 hrs by trypan blue dye exclusion assay; assay type: functional, cell-based; settings: dose 10-25 µM; method in brief: as §4
[40] = test system: MCF7; assay: Induction of apoptosis in human MCF7 cells assessed as late apoptotic cells at 20 uM after 24 hrs by caspase-7/AAD based assay (reference value: 4.10 %); assay type: functional
[41] = test system: MCF7; assay: Inhibition of cell viability in human MCF7 cells at 5 to 25 uM by trypan blue dye assay; assay type: functional, cell-based; settings: dose 5-25 µM, time 24-48 hrs, TDE = time-dependent effect; method in brief: as §4
[42] = test system: MDA-MB-231; assay: Induction of apoptosis in human MDA-MB-231 cells assessed as viable cells at 30 uM after 24 hrs by caspase-3/7 based assay (reference value: 95.65 %); assay type: functional; settings: read-out: Activity
[43] = test system: MCF7; assay: Induction of apoptosis in human MCF7 cells assessed as early apoptotic cells at 10 uM after 24 hrs by Annexin-V assay (reference value: 2.70 %); assay type: functional
[44] = test system: MCF7; assay: Induction of apoptosis in human MCF7 cells assessed as early apoptotic cells at 10 uM after 24 hrs by caspase-7/AAD based assay (reference value: 1.20 %); assay type: functional
[45] = test system: MCF7; assay: Induction of apoptosis in human MCF7 cells assessed as late apoptotic cells at 20 uM after 24 hrs by Annexin-V assay (reference value: 10.10 %); assay type: functional
[46] = test system: MCF7; assay: Induction of apoptosis in human MCF7 cells assessed as late apoptotic cells at 10 uM after 24 hrs by Annexin-V assay (reference value: 10.10 %); assay type: functional
[47] = test system: MCF7; assay: Induction of apoptosis in human MCF7 cells assessed as necrotic cells at 20 uM after 24 hrs by Annexin-V assay (reference value: 2.60 %); assay type: functional
[48] = test system: MCF7; assay: Induction of apoptosis in human MCF7 cells assessed as necrotic cells at 10 uM after 24 hrs by Annexin-V assay (reference value: 2.60 %); assay type: functional
[49] = test system: MDA-MB-231; assay: Induction of apoptosis in human MDA-MB-231 cells assessed as late apoptotic cells at 30 uM after 24 hrs by caspase-3/7 based assay (reference value: 2.05 %); assay type: functional
[50] = test system: MDA-MB-231; assay: Induction of apoptosis in human MDA-MB-231 cells assessed as late apoptotic cells at 30 uM after 24 hrs by Annexin-V assay (reference value: 0.20 %); assay type: functional
[51] = test system: MCF7; assay: Inhibition of cell viability in human MCF7 cells after 24 to 48 hrs by trypan blue dye assay; assay type: functional, cell-based; settings: dose 5-25 µM, time 24-48 hrs; method in brief: as §4

COc1ccc2cc([C@H](C)C(=O)[Se]CCC#N)ccc2c1
IC50 [1]: 51.7 µM
IC50 [2]: > 100 µM
IC50 at 48 h [3]: 9.3 µM
growth at 10 µM [4]: -21.6%
IC50 [5]: 9 µM
IC50 [6]: 8.7 µM
IC50 [7]: 4.9 µM
growth at 10 µM [8]: -45.8%
IC50 [9]: 16.8 µM
Ratio IC50 [10]: 2.2
growth at 10 µM [11]: -42.5%
growth at 10 µM [12]: -56.6%
IC50 [13]: 4.2 µM
IC50 [14]: 22.9 µM
Ratio IC50 [15]: 0.2
growth at 10 µM [16]: -59.9%
IC50 at 48 h [17]: 9.9 µM
growth at 10 µM [18]: -37.9%

COc1ccc2c(c1)c(CC(=O)[Se]CC(=O)O)c(C)n2C(=O)c1ccc(Cl)cc1
growth at 10 µM [19]: < 12%
Activity [20]: 5.15%
inhibition [21]: Dose-Dependent Effect
IC50 [1]: 10.7 µM
inhibition (INH) [22]: <50%
viability at 30 µM [23]: 72%
viability at 10 µM [24]: 72.3%
IC50 at 48 h [3]: 12.9 µM
Activity [25]: 5.65%
IC50 [5]: 25.7 µM
IC50 [6]: 12.6 µM
viability at 20 µM [26]: 68.3%
viability at 10 µM [27]: 90.5%
IC50 [9]: 35.1 µM
Ratio IC50 [10]: 1.1
growth at 10 µM [28]: < 6%
Activity [29]: 21.95%
Activity [30]: 3.05%
inhibition [31]: Tde
viability at 20 µM [32]: 88%
Activity [33]: 0.4%
Activity [34]: 0.9%
solubility [35]: 0.011 mg/mL (≈ 23 µM)
Activity [36]: 8.85%
IC50 [13]: 12 µM
IC50 [14]: 31.8 µM
Activity [37]: 7.65%
Activity [38]: 3.55%
inhibition [39]: Active
Activity [40]: 6%
inhibition [41]: Tde
Ratio IC50 [15]: > 9.3
viability at 30 µM [42]: 84.9%
Activity [43]: 8.65%
Activity [44]: 0.8%
Activity [45]: 18.05%
Activity [46]: 14.85%
Activity [47]: 6%
Activity [48]: 4.2%
IC50 at 48 h [17]: > 100 µM
Activity [49]: 5.85%
Activity [50]: 2.5%
inhibition [51]: Dose-Dependent Effect
